How the values were obtained:
Type in all cases: functional
TK-10 = test: Antitumor activity against human TK10 cells after 48 hrs by SRB assay; settings: TK-10, 48 h; for CC50: read-out: LC50 (the source's name)
Summary of the method: (§1)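 NCI 60-cell-line secondary screen. Continuous 48 h exposure at five concentration levels. Cell growth estimated by sulforhodamine B protein staining. GI50 taken as the concentration giving 50% reduction in net protein increase relative to untreated control cells over the incubation. TGI (total growth inhibition) and LC50 (50% cell kill) were also derived.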

MDA-MB-468 = test: Antitumor activity against human MDA-MB-468 cells after 48 hrs by SRB assay; settings: MDA-MB-468, 48 h; for CC50: read-out: LC50 (the source's name)
Summary of the method: (§2)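 NCI 60-cell-line secondary screen. Cells were exposed continuously to drug for 48 h at five concentration levels (100, 10, 1.0, 0.1 and 0.01). Growth was estimated by sulforhodamine B protein staining. GI50 is the concentration giving a 50% reduction in net protein increase versus untreated control cells over the incubation. TGI (total growth inhibition) and LC50 (50% cell kill) were also derived.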

CAKI-1 = test: Antitumor activity against human Caki1 cells after 48 hrs by SRB assay; settings: CAKI-1, 48 h; for CC50: read-out: LC50 (the source's name); summary of the method: as §2
EKVX = test: Antitumor activity against human EKVX cells after 48 hrs by SRB assay; summary of the method: as §2
MDA-MB-231 = test: Antitumor activity against human MDA-MB-231 cells after 48 hrs by SRB assay; settings: MDA-MB-231, 48 h; for CC50: read-out: LC50 (the source's name); summary of the method: as §2
SN12C = test: Antitumor activity against human SN12C cells after 48 hrs by SRB assay; settings: for CC50: read-out: LC50 (the source's name); summary of the method: as §2
KM12 = test: Antitumor activity against human KM12 cells after 48 hrs by SRB assay; settings: KM12, 48 h; for CC50: read-out: LC50 (the source's name); summary of the method: as §2
SK-MEL-28 = test: Antitumor activity against human SK-MEL-28 cells after 48 hrs by SRB assay; settings: SK-MEL-28, 48 h; for CC50: read-out: LC50 (the source's name); summary of the method: as §2
NCI-H522 = test: Antitumor activity against human NCI-H522 cells after 48 hrs by SRB assay; settings: NCI-H522, 48 h; summary of the method: as §2
SW-620 = test: Antitumor activity against human SW620 cells after 48 hrs by SRB assay; settings: SW-620, 48 h; for CC50: read-out: LC50 (the source's name); summary of the method: as §1
RPMI-8226 = test: Antitumor activity against human RPMI8226 cells after 48 hrs by SRB assay; settings: RPMI-8226, 48 h; for CC50: read-out: LC50 (the source's name); summary of the method: as §2
SK-MEL-5 = test: Antitumor activity against human SK-MEL-5 cells after 48 hrs by SRB assay; settings: SK-MEL-5, 48 h; for CC50: read-out: LC50 (the source's name); summary of the method: as §2
SNB-75 = test: Antitumor activity against human SNB75 cells after 48 hrs by SRB assay; settings: SNB-75, 48 h; for CC50: read-out: LC50 (the source's name); summary of the method: as §2
UACC-62 = test: Antitumor activity against human UACC62 cells after 48 hrs by SRB assay; settings: UACC-62, 48 h; for CC50: read-out: LC50 (the source's name); summary of the method: as §1
SF-268 = test: Antitumor activity against human SF268 cells after 48 hrs by SRB assay; settings: SF-268, 48 h; for CC50: read-out: LC50 (the source's name); summary of the method: as §2
SF-295 = test: Antitumor activity against human SF295 cells after 48 hrs by SRB assay; settings: SF-295, 48 h; for CC50: read-out: LC50 (the source's name); summary of the method: as §2
M14 = test: Antitumor activity against human M14 cells after 48 hrs by SRB assay; settings: M14, 48 h; for CC50: read-out: LC50 (the source's name); summary of the method: as §2
UO-31 = test: Antitumor activity against human UO31 cells after 48 hrs by SRB assay; settings: UO-31, 48 h; for CC50: read-out: LC50 (the source's name); summary of the method: as §1
Malme-3M = test: Antitumor activity against human MALME-3M cells after 48 hrs by SRB assay; settings: for CC50: read-out: LC50 (the source's name); summary of the method: as §2
BT-549 = test: Antitumor activity against human BT549 cells after 48 hrs by SRB assay; settings: BT-549, 48 h; for CC50: read-out: LC50 (the source's name); summary of the method: as §2
NCI-H226 = test: Antitumor activity against human NCI-H226 cells after 48 hrs by SRB assay; settings: NCI-H226, 48 h; summary of the method: as §2
SK-OV-3 = test: Antitumor activity against human SKOV3 cells after 48 hrs by SRB assay; settings: SK-OV-3, 48 h; for CC50: read-out: LC50 (the source's name); summary of the method: as §2
K562 = test: Antitumor activity against human K562 cells after 48 hrs by SRB assay; settings: K562, 48 h; for CC50: read-out: LC50 (the source's name); summary of the method: as §2
HCT-15 = test: Antitumor activity against human HCT15 cells after 48 hrs by SRB assay; settings: HCT-15, 48 h; summary of the method: as §2
UACC-257 = test: Antitumor activity against human UACC257 cells after 48 hrs by SRB assay; settings: UACC-257, 48 h; for CC50: read-out: LC50 (the source's name); summary of the method: as §1
DU-145 = test: Antitumor activity against human DU145 cells after 48 hrs by SRB assay; settings: DU-145, 48 h; for CC50: read-out: LC50 (the source's name); summary of the method: as §2
IGROV-1 = test: Antitumor activity against human IGROV1 cells after 48 hrs by SRB assay; settings: IGROV-1, 48 h; for CC50: read-out: LC50 (the source's name); summary of the method: as §2
LOX IMVI = test: Antitumor activity against human LOXIMVI cells after 48 hrs by SRB assay; settings: for CC50: read-out: LC50 (the source's name); summary of the method: as §2
T47D = test: Antitumor activity against human T47D cells after 48 hrs by SRB assay; settings: for CC50: read-out: LC50 (the source's name); summary of the method: as §1
ACHN = test: Antitumor activity against human ACHN cells after 48 hrs by SRB assay; settings: for CC50: read-out: LC50 (the source's name); summary of the method: as §2
HOP-92 = test: Antitumor activity against human HOP92 cells after 48 hrs by SRB assay; settings: HOP-92, 48 h; summary of the method: as §2

## COC(=O)c1ccc2c(c1)nc(-c1cc3ccccc3[nH]c1=O)n2-c1cc(C(C)(C)C)[nH]n1
TK-10
  GI50: 16.9 µM
  TGI: 55.8 µM
  CC50: > 100 µM
MDA-MB-468
  GI50: 20.5 µM
  TGI: > 100 µM
  CC50: > 100 µM
CAKI-1
  GI50: 0.476 µM
  TGI: 90.5 µM
  CC50: > 100 µM
EKVX
  GI50: 5.8 µM
  LC50 (50% cell kill): > 100 µM
  TGI: > 100 µM
MDA-MB-231
  GI50: 4.13 µM
  TGI: > 100 µM
  CC50: > 100 µM
SN12C
  GI50: 5.61 µM
  TGI: > 100 µM
  CC50: > 100 µM
KM12
  GI50: 1.29 µM
  CC50: > 100 µM
SK-MEL-28
  TGI: > 100 µM
  CC50: > 100 µM
NCI-H522
  GI50: 0.928 µM
  LC50 (50% cell kill): > 100 µM
  TGI: > 100 µM
SW-620
  TGI: > 100 µM
  CC50: > 100 µM
RPMI-8226
  GI50: 0.167 µM
  TGI: 0.987 µM
  CC50: > 100 µM
SK-MEL-5
  GI50: 2.3 µM
  TGI: > 100 µM
  CC50: > 100 µM
SNB-75
  GI50: 5.42 µM
  TGI: 41.5 µM
  CC50: > 100 µM
UACC-62
  TGI: > 100 µM
  CC50: > 100 µM
SF-268
  GI50: 2.13 µM
  TGI: 91.9 µM
  CC50: > 100 µM
SF-295
  GI50: 1.23 µM
  TGI: 25.5 µM
  CC50: > 100 µM
M14
  TGI: > 100 µM
  CC50: > 100 µM
UO-31
  GI50: 0.533 µM
  TGI: > 100 µM
  CC50: > 100 µM
Malme-3M
  GI50: 2.63 µM
  TGI: > 100 µM
  CC50: > 100 µM
BT-549
  GI50: 4.88 µM
  TGI: 66.2 µM
  CC50: > 100 µM
NCI-H226
  GI50: 7 µM
  LC50 (50% cell kill): > 100 µM
  TGI: > 100 µM
SK-OV-3
  GI50: 28.5 µM
  TGI: > 100 µM
  CC50: > 100 µM
K562
  GI50: 1.73 µM
  TGI: > 100 µM
  CC50: > 100 µM
HCT-15
  LC50 (50% cell kill): > 100 µM
  TGI: > 100 µM
UACC-257
  TGI: > 100 µM
  CC50: > 100 µM
DU-145
  GI50: 2.37 µM
  TGI: > 100 µM
  CC50: > 100 µM
IGROV-1
  GI50: 0.965 µM
  TGI: > 100 µM
  CC50: > 100 µM
LOX IMVI
  GI50: 1.24 µM
  CC50: > 100 µM
T47D
  GI50: > 100 µM
  TGI: > 100 µM
  CC50: > 100 µM
ACHN
  GI50: > 100 µM
  TGI: > 100 µM
  CC50: > 100 µM

## COC(=O)c1ccc2c(c1)nc(-c1ccc(Cl)cc1)n2-c1cc(C(C)(C)C)[nH]n1
TK-10
  GI50: 6.94 µM
  TGI: > 100 µM
  CC50: > 100 µM
MDA-MB-468
  GI50: 2.4 µM
  TGI: 7.98 µM
  CC50: > 100 µM
CAKI-1
  GI50: 2.25 µM
  TGI: 12.8 µM
  CC50: > 100 µM
EKVX
  GI50: 3.06 µM
  LC50 (50% cell kill): > 100 µM
  TGI: > 100 µM
MDA-MB-231
  GI50: 4.62 µM
  TGI: 27 µM
  CC50: > 100 µM
SN12C
  GI50: 4.34 µM
  TGI: 27.7 µM
  CC50: > 100 µM
KM12
  GI50: 2.12 µM
  TGI: 6.07 µM
  CC50: > 100 µM
SK-MEL-28
  GI50: 3.38 µM
  TGI: 15.5 µM
  CC50: 0.552 µM
NCI-H522
  GI50: 3.21 µM
  LC50 (50% cell kill): > 100 µM
  TGI: 20.3 µM
SW-620
  GI50: 3.24 µM
  TGI: > 100 µM
  CC50: > 100 µM
RPMI-8226
  GI50: 3.93 µM
  TGI: 19 µM
  CC50: > 100 µM
SK-MEL-5
  GI50: 2.02 µM
  TGI: 5.1 µM
  CC50: 0.186 µM
SNB-75
  GI50: 2.14 µM
  TGI: 12.6 µM
  CC50: > 100 µM
UACC-62
  GI50: 2.01 µM
  TGI: 7.78 µM
  CC50: 0.463 µM
SF-268
  GI50: 3.29 µM
  TGI: 17.8 µM
  CC50: > 100 µM
SF-295
  GI50: 2.48 µM
  TGI: 8.98 µM
  CC50: > 100 µM
M14
  GI50: 2.9 µM
  TGI: 8.22 µM
  CC50: 0.758 µM
UO-31
  GI50: 3.35 µM
  TGI: 44.1 µM
  CC50: > 100 µM
HOP-92
  GI50: 1.15 µM
  TGI: 8.02 µM
HOP-92; read-out: LC50 (the source's name)
  CC50: > 100 µM
Malme-3M
  GI50: 3.25 µM
  TGI: 15.6 µM
  CC50: > 100 µM
BT-549
  GI50: 3.35 µM
  TGI: 11.2 µM
  CC50: 0.595 µM
NCI-H226
  GI50: 4.09 µM
  LC50 (50% cell kill): > 100 µM
  TGI: 44 µM
SK-OV-3
  GI50: 3.71 µM
  TGI: 31 µM
  CC50: > 100 µM
K562
  GI50: 4.2 µM
  TGI: > 100 µM
  CC50: > 100 µM
HCT-15
  GI50: 4.36 µM
  LC50 (50% cell kill): > 100 µM
  TGI: > 100 µM
UACC-257
  GI50: 4.97 µM
  TGI: 22.9 µM
  CC50: 0.967 µM
DU-145
  GI50: 3.7 µM
  TGI: 25.8 µM
  CC50: > 100 µM
IGROV-1
  GI50: 3.64 µM
  TGI: 25 µM
  CC50: > 100 µM
LOX IMVI
  GI50: 3.7 µM
  TGI: 14.5 µM
  CC50: 0.429 µM
T47D
  GI50: 3.64 µM
  TGI: > 100 µM
  CC50: > 100 µM
ACHN
  GI50: 3 µM
  TGI: 9.34 µM
  CC50: > 100 µM

Reference: ChEMBL document CHEMBL1821569, “Synthesis of novel 1,2,5-trisubstituted benzimidazoles as potential antitumor agents” (2011)
